Reference: ChEMBL document CHEMBL3875165, “Novel broad-spectrum and long-acting parenteral cephalosporins having an acyl cyanamide moiety at the C-3 terminal: Synthesis and structure-activity relationships” (Eur J Med Chem, 2016)
Values after ≈ are worked out from the molar mass of the structure shown.

Key:
Staphylococcus aureus [1] = assay: Antibacterial activity against Staphylococcus aureus SMITH; type: functional
Method in brief: (§1)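 Agar dilution MIC on Sensitivity Disk Agar-N with 2-fold serial drug dilutions. Overnight Mueller Hinton broth cultures were diluted to about 10^6 CFU/mL, and 1 µL spots were applied. Plates were incubated 20 h at 37 °C before scoring.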

Staphylococcus aureus [2] = assay: Antibacterial activity against methicillin-resistant Staphylococcus aureus SR2030; type: functional
Method in brief: (§2)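 Agar dilution on Sensitivity Disk Agar-N. Overnight Mueller Hinton broth cultures were diluted to about 10^6 CFU/mL, and 1 µL spots were placed on agar plates holding 2-fold serial dilutions of antibiotic. Plates were incubated 20 h at 37 °C and then MICs were scored.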

Staphylococcus aureus [3] = assay: Antibacterial activity against methicillin-resistant Staphylococcus aureus SR3626; type: functional; method in brief: as §2
Escherichia coli [4] = assay: Antibacterial activity against Escherichia coli NIHJ JC-2; type: functional; method in brief: as §1
Pseudomonas aeruginosa [5] = assay: Antibacterial activity against Pseudomonas aeruginosa PAO1; type: functional; method in brief: as §1
Pseudomonas aeruginosa [6] = assay: Antibacterial activity against Pseudomonas aeruginosa SA24; type: functional; method in brief: as §1
[7] = AUC (0 to infinity) in monkey at 20 mg/kg, iv administered as bolus dose by HPLC method; type: ADME, organism-based, Macaca mulatta; set-up: dose 20 mg/kg, time infinity, route intravenous; settings: rhesus monkey, in vivo
Method in brief: (§3)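 Three monkeys per group received a single iv bolus of 20 mg/kg (1 mL/kg). Plasma levels were measured by HPLC. AUC0-∞, CLtot and T1/2 came from a 2-compartment fit.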

[8] = Half life in monkey at 20 mg/kg, iv administered as bolus dose by HPLC method; type: ADME, organism-based, Macaca mulatta; settings: rhesus monkey, in vivo; method in brief: as §3
[9] = Half life in mouse at 20 mg/kg, iv administered as bolus dose by band-culture bioassay; settings: in vivo
[10] = AUC (0 to infinity) in mouse at 20 mg/kg, iv administered as bolus dose by band-culture bioassay; settings: in vivo
[11] = Total clearance in monkey at 20 mg/kg, iv administered as bolus dose by HPLC method; type: ADME, organism-based, Macaca mulatta; settings: rhesus monkey, in vivo; method in brief: as §3
[12] = Protein binding in ICR mouse plasma after 30 mins by ultra-filtration method; type: ADME, cell-free; settings: read-out: PPB (converted)
Method in brief: (§4)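 Mouse or monkey plasma was adjusted to pH 7 with CO2 and spiked with compound to a final 10 µg/ml. It was incubated 30 min at 37 °C, then ultrafiltered by centrifugation at 3200 rpm for 30 min at 25 °C. Free drug in the filtrate was measured by bioassay to give the bound fraction.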

[13] = Protein binding in cynomolgus monkey plasma after 30 mins by ultra-filtration method; type: ADME, cell-free, Macaca fascicularis; settings: read-out: PPB (converted); method in brief: as §4
Staphylococcus aureus [14] = assay: Antibacterial activity against Staphylococcus aureus SMITH after 20 hrs by agar dilution method; type: functional; method in brief: as §1
Streptococcus pneumoniae [15] = assay: Antibacterial activity against penicillin-resistant Streptococcus pneumoniae SR16675 after 20 hrs by agar dilution method; type: functional; settings: SR16675, 20 h; method in brief: as §2
Streptococcus pneumoniae [16] = assay: Antibacterial activity against penicillin-resistant Streptococcus pneumoniae SR16750 after 20 hrs by agar dilution method; type: functional; settings: SR16750, 20 h; method in brief: as §2
Haemophilus influenzae [17] = assay: Antibacterial activity against beta-lactamase non-producing penicillin-resistant Haemophilus influenzae SR11435 after 20 hrs by agar dilution method; type: functional; settings: SR11435, 20 h; method in brief: as §2
Haemophilus influenzae [18] = assay: Antibacterial activity against beta-lactamase non-producing penicillin-resistant Haemophilus influenzae SR24106 after 20 hrs by agar dilution method; type: functional; settings: SR24106, 20 h; method in brief: as §2
Moraxella catarrhalis = assay: Antibacterial activity against Moraxella catarrhalis SR24290 after 20 hrs by agar dilution method; type: functional; settings: SR24290, 20 h; method in brief: as §1
Escherichia coli [19] = assay: Antibacterial activity against Escherichia coli NIHJ JC-2 after 20 hrs by agar dilution method; type: functional; settings: NIHJ JC-2, 20 h; method in brief: as §1
Streptococcus pneumoniae [20] = assay: Antibacterial activity against penicillin-susceptible Streptococcus pneumoniae SR16605 infected in sc dosed mouse assessed as protection against bacterial infection by measuring increase in mouse survival administered 1 and 5 hrs post infection measured after 7 days; type: functional
Method in brief: (§5)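 Mouse septicemia model in six-week-old male Jcl:ICR mice (19 to 25 g). Mice were infected intraperitoneally with 0.5 mL of S. pneumoniae suspension in hog mucin. Compound was given subcutaneously 1 and 5 h after infection. Mortality was recorded over 7 days, and ED50 with 90% confidence limits was derived by the logit method.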

Streptococcus pneumoniae [21] = assay: Antibacterial activity against penicillin-resistant Streptococcus pneumoniae SR16754 infected in sc dosed mouse assessed as protection against bacterial infection by measuring increase in mouse survival administered 1 and 5 hrs post infection measured after 7 days; type: functional; method in brief: as §5
Streptococcus pneumoniae [22] = assay: Antibacterial activity against penicillin-susceptible Streptococcus pneumoniae SR16605 after 20 hrs by agar dilution method; type: functional; settings: SR16605, 20 h; method in brief: as §2
Streptococcus pneumoniae [23] = assay: Antibacterial activity against penicillin-resistant Streptococcus pneumoniae SR16754 after 20 hrs by agar dilution method; type: functional; settings: SR16754, 20 h; method in brief: as §2
Streptococcus pneumoniae [24] = assay: Potency index, ratio of Ceftriaxone MIC to compound MIC for penicillin-susceptible Streptococcus pneumoniae SR16605; type: functional
[25] = Total clearance in mouse at 20 mg/kg, iv administered as bolus dose by band-culture bioassay; settings: in vivo

SMILES	MIC (Staphylococcus aureus [1]) [µg/mL]	MIC (Staphylococcus aureus [2]) [µg/mL]	MIC (Staphylococcus aureus [3]) [µg/mL]	MIC (Escherichia coli [4]) [µg/mL]	MIC (Pseudomonas aeruginosa [5]) [µg/mL]	AUC [7] [ng·h/mL]	half-life [8] [h]	half-life [9] [h]	AUC(0-inf) [10] [ng·h/mL]	clearance [11] [mL/min/kg]	fraction unbound at 0.5 h [12]	fraction unbound at 0.5 h [13]	MIC (Staphylococcus aureus [14]) [µg/mL]	MIC (Streptococcus pneumoniae [15]) [µg/mL]	MIC (Streptococcus pneumoniae [16]) [µg/mL]	MIC (Haemophilus influenzae [17]) [µg/mL]	MIC (Haemophilus influenzae [18]) [µg/mL]	MIC (Moraxella catarrhalis) [µg/mL]	MIC (Escherichia coli [19]) [µg/mL]	clearance [25] [mL/min/kg]	also measured
CCO/N=C(\C(=O)N[C@@H]1C(=O)N2C(C(=O)[O-])=C(C[n+]3ccc(-c4c[nH]c(C(=O)O)c4)cc3)CS[C@H]12)c1nsc(N)n1	3.1 (≈ 5.18 µM)	12.5 (≈ 20.9 µM)	25 (≈ 41.8 µM)	0.05 (≈ 0.0835 µM)	0.8 (≈ 1.34 µM)																MIC (Pseudomonas aeruginosa [6]): 0.8 µg/mL (≈ 1.34 µM)
CCO/N=C(\C(=O)N[C@@H]1C(=O)N2C(C(=O)[O-])=C(C[n+]3ccc(-c4c[nH]c(C(=O)NC#N)c4)cc3)CS[C@H]12)c1nsc(N)n1	1.6 (≈ 2.57 µM)	12.5 (≈ 20.1 µM)	12.5 (≈ 20.1 µM)	0.1 (≈ 0.161 µM)	0.8 (≈ 1.28 µM)	22000	2	0.4	27300												MIC (Pseudomonas aeruginosa [6]): 0.4 µg/mL (≈ 0.642 µM)
CCO/N=C(\C(=O)N[C@@H]1C(=O)N2C(C(=O)[O-])=C(/C=C/C[n+]3ccc(-c4nc(/C([O-])=N/C#N)cs4)cc3)CS[C@H]12)c1csc(N)n1.[Na+]						37500	3.88	0.67	20900	0.49	0.81	0.27	0.5	0.25	0.25	0.031	0.063	1	0.063	16	ED50 (Streptococcus pneumoniae [20]): 0.017 mg/kg; ED50 (Streptococcus pneumoniae [21]): 0.71 mg/kg; MIC (Streptococcus pneumoniae [22]): 0.008 µg/mL; MIC (Streptococcus pneumoniae [23]): 0.25 µg/mL; Ratio (Streptococcus pneumoniae [24]): 2 - 3
CCO/N=C(\C(=O)N[C@@H]1C(=O)N2C(C(=O)[O-])=C(/C=C/C[n+]3ccc4sc(/C([O-])=N/C#N)nc4c3)CS[C@H]12)c1csc(N)n1.[Na+]						24500	2.86	0.7	23700	0.68	0.59	0.16	0.5	0.125	0.25	0.063	0.063	0.5	0.25	14	
CCO/N=C(\C(=O)N[C@@H]1C(=O)N2C(C(=O)[O-])=C(C[n+]3ccc(-c4cc[nH]c4)cc3)CS[C@H]12)c1nsc(N)n1	0.4 (≈ 0.721 µM)	1.6 (≈ 2.88 µM)	6.3 (≈ 11.4 µM)	0.02 (≈ 0.0361 µM)	0.8 (≈ 1.44 µM)																MIC (Pseudomonas aeruginosa [6]): 0.8 µg/mL (≈ 1.44 µM)
CCO/N=C(\C(=O)N[C@@H]1C(=O)N2C(C(=O)[O-])=C(/C=C/C[n+]3cccc4cc(/C([O-])=N/C#N)ccc43)CS[C@H]12)c1csc(N)n1.[Na+]						8200	1.74	0.95	12900	2.08	0.9	0.63	0.25	0.25	0.5	0.031	0.125	0.5	0.125	25.7	
CCO/N=C(\C(=O)N[C@@H]1C(=O)N2C(C(=O)[O-])=C(/C=C/C[n+]3ccc4c(/C([O-])=N\C#N)cccc4c3)CS[C@H]12)c1csc(N)n1.[Na+]						10600	1.52	0.73	14200	1.59	0.97	0.42	0.5	0.25	0.5	0.063	0.125	2	0.125	23.5	
CO/N=C(\C(=O)N[C@@H]1C(=O)N2C(C(=O)[O-])=C(C[n+]3ccn4ncccc43)CS[C@H]12)c1nsc(N)n1 [CEFOZOPRAN]	0.8 (≈ 1.55 µM)	12.5 (≈ 24.2 µM)	50 (≈ 97 µM)	0.05 (≈ 0.097 µM)	0.8 (≈ 1.55 µM)	15000	1.2	0.4	30300												MIC (Pseudomonas aeruginosa [6]): 0.4 µg/mL (≈ 0.776 µM)
CO/N=C(\C(=O)N[C@@H]1C(=O)N2C(C(=O)O)=C(CSc3nc(=O)c(=O)[nH]n3C)CS[C@H]12)c1csc(N)n1 [CEFTRIAXONE]						21900	1.95	0.64	60800	0.77	0.06	0.05	2 (≈ 3.61 µM)	1 (≈ 1.8 µM)	2 (≈ 3.61 µM)	0.125 (≈ 0.225 µM)	0.25 (≈ 0.451 µM)	1 (≈ 1.8 µM)	0.125 (≈ 0.225 µM)	5.49	ED50 (Streptococcus pneumoniae [20]): 0.11 mg/kg; ED50 (Streptococcus pneumoniae [21]): 5.65 mg/kg; MIC (Streptococcus pneumoniae [22]): 0.016 µg/mL (≈ 0.0289 µM); MIC (Streptococcus pneumoniae [23]): 1 µg/mL (≈ 1.8 µM)
